This is an account of results in ChEMBL document CHEMBL1177641, “Synthesis and anti-hepatitis C virus (HCV) activity of 3'-C-substituted-methyl pyrimidine and purine nucleosides” (Bioorg Med Chem, 2010).

One series deals with Hepatitis C virus. Put plainly: Antiviral activity against HCV genotype1 infected in human Huh7 cells assessed as reduction of viral replication by steady-Glo luciferase assay. It is filed as functional, organism-based, Hepacivirus hominis. The conditions noted are these: genotype 1, Huh-7. The essentials:
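Huh-5-2 cells (Huh-7 with subgenomic genotype 1 replicon, luc-ubi-neo) seeded 5 × 10³/well in complete DMEM with 500 µg/mL G418; after 24 h at 37 °C, 5% CO₂, medium refreshed with G418 and compounds added from DMSO stock. Four days at 37 °C, then luciferase read by Steady-Glo. EC50 is the concentration halving replication; three repeats, mean ± SD.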

Series [1] in a line: Cytotoxicity against human Huh7 cells after 3 days by WST-1 assay. The class given is cell-based, Huh-7. The essentials: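 Huh-5-2 cells seeded 5 × 10³/well in complete DMEM with G418. Serial compound dilutions in complete DMEM without G418 added 24 h after seeding. Cells proliferated three days at 37 °C, then cell number determined by WST-1 assay.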
For orientation: Tetrazolium assays rely on reduction of a dye to a coloured formazan, in cell work by metabolically active cells.

Series [2] in a line: Selectivity index, ratio of CC50 for human Huh7 cells to EC50 for HCV genotype1. On the set-up: species or system Huh-7.

As a reminder, the EC50 is the concentration needed to bring the measured effect to its halfway point. As usually defined, the CC50 is the concentration giving 50% cytotoxicity. A higher CC50 goes with lower toxicity to the cells.

As to `Nc1ncnc2c1ncn2[C@@H]1O[C@H](CO)[C@](O)(CO)[C@H]1O`, the concentration giving a half-maximal response (EC50) in the series on Hepatitis C virus stood at 18.6 µM. This compound also displayed a CC50 at 72 h in series [1] of 37.3 µM. Besides, in series [2], the “Ratio CC50/EC50” value is recorded as 2.

Take `[N-]=[N+]=NC[C@@]1(O)[C@@H](CO)O[C@@H](n2cnc3c(O)ncnc32)[C@@H]1O`: the half-maximal effective concentration (EC50) with Hepatitis C virus is greater than 100 µM. Besides, the half-maximal cytotoxic concentration (CC50) at 72 h in series [1] is greater than 100 µM.

In turn, `Nc1ccn([C@@H]2O[C@H](CO)[C@](O)(CF)[C@H]2O)c(=O)n1` gave a CC50 at 72 h in series [1] greater than 100 µM.

The compound `CNc1ncnc2c1ncn2[C@@H]1O[C@H](CO)[C@](O)(CF)[C@H]1O` displayed a cytotoxic concentration (CC50) at 72 h in series [1] greater than 100 µM.

In the case of `[N-]=[N+]=NC[C@@]1(O)[C@@H](CO)O[C@@H](n2cnc3c(N)ncnc32)[C@@H]1O`, the EC50 with Hepatitis C virus turned out to be 11.8 µM. Moreover, in series [1], the CC50 at 72 h stood at 12.3 µM. In addition, the “Ratio CC50/EC50” value in series [2] is listed as 1.

In the case of `C[C@@]1(O)[C@H](O)[C@@H](CO)O[C@H]1n1cnc2c(N)ncnc21`, the concentration giving a half-maximal response (EC50) in the series with Hepatitis C virus is 0.3 µM.

As for `CNc1ncnc2c1ncn2[C@@H]1O[C@H](CO)[C@](O)(CO)[C@H]1O`, the EC50 in the series on Hepatitis C virus amounted to 37.8 µM. The compound also came in with a CC50 at 72 h in series [1] of 58.8 µM. The “Ratio CC50/EC50” value in series [2] is 1.6.

`Nc1ncnc2c1ncn2[C@@H]1O[C@H](CO)[C@](O)(CF)[C@H]1O`: in the series on Hepatitis C virus, the concentration giving a half-maximal response (EC50) was found to be 15.3 µM. Besides, half-maximal cytotoxicity in series [1] (CC50 at 72 h) was put at 18.9 µM. In addition, the “Ratio CC50/EC50” value in series [2] came to 1.2.

Take `CNc1ncnc2c1ncn2[C@@H]1O[C@H](CO)[C@](O)(CN=[N+]=[N-])[C@H]1O`: the EC50 in the series on Hepatitis C virus was greater than 100 µM. Also, in series [1], the half-maximal cytotoxic concentration (CC50) at 72 h is greater than 100 µM.

For the compound `[N-]=[N+]=NC[C@@]1(O)[C@@H](CO)O[C@@H](n2ccc(N)nc2=O)[C@@H]1O`, the EC50 in the series on Hepatitis C virus is greater than 100 µM. Also, the CC50 at 72 h in series [1] is greater than 100 µM.
